Measurements reported in ChEMBL document CHEMBL3102848, “Carbamazepine derivatives with P2X4 receptor-blocking activity” (Bioorg Med Chem, 2014).
Active and inactive are the calls of the source. The rule behind the calls is not given here.

How the values were obtained:
[1] = molecular target: T1, P2X purinoceptor 4 (Homo sapiens) (UniProt Q99571); assay: Negative allosteric modulation of human P2X4 receptor expressed in human 1321N1 cells assessed as reduction in ATP-induced cytosolic calcium influx at 3 to 30 uM; assay type: cell-based
T1 sequence (whole entry): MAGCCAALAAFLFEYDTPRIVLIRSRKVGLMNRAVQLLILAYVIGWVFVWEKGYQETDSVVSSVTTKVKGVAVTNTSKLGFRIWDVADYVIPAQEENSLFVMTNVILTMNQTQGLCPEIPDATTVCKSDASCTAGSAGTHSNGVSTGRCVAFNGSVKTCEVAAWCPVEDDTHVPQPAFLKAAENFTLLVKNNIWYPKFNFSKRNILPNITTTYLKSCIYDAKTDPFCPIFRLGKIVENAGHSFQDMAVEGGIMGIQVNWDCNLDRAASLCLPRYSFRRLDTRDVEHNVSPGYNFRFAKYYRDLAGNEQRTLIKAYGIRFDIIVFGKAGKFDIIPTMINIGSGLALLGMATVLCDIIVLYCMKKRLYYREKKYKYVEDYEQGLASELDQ
Method in brief: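 1321N1 astrocytoma cells stably expressing human P2X4. Full ATP concentration–response curves (10^-8 to 10^-3 M) for intracellular calcium, recorded without inhibitor and with three fixed modulator levels (3, 10, 30). ATP EC50 and maximal effect (Emax, %) were derived for each condition.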

[2] = molecular target: T2, P2X purinoceptor 7 (Homo sapiens) (UniProt Q99572); assay: Antagonist activity at human P2X7 receptor expressed in human 1321N1 cells assessed as inhibition of ATP-induced cytosolic calcium influx at 100 uM preincubated for 30 mins followed by ATP addition by Fluo-4 AM dye-based fluorescence assay; assay type: cell-based
T2 sequence (whole entry): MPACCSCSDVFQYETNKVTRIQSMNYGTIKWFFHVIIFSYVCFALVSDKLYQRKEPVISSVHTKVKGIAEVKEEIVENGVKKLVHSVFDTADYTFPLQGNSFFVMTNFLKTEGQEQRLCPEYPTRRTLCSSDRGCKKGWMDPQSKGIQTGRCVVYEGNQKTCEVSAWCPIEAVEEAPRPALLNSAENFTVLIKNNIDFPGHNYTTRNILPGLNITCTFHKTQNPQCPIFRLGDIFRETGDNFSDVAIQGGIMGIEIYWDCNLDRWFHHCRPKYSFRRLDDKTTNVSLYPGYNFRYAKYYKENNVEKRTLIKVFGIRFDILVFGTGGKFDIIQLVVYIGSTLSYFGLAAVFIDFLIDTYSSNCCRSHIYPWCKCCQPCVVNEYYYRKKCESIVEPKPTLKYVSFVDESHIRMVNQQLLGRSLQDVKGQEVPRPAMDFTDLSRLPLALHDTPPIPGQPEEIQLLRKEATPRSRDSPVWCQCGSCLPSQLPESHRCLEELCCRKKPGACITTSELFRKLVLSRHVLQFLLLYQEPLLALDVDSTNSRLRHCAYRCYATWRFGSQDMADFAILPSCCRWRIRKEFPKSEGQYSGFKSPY

For `CC(C)N(C(=O)N1c2ccccc2C=Cc2ccccc21)C(C)C`, the Activity [1] was “Active”.

For `O=C(N1CCCCC1)N1c2ccccc2C=Cc2ccccc21`, the inhibition [2] was -10%.

With `O=C(N1CCCC1)N1c2ccccc2C=Cc2ccccc21` the inhibition [2] was 33%.
